# Test results as given in ChEMBL document CHEMBL4414601 (J Med Chem, 2019).
# pEC50, pIC50: −log10 of the molar value.
# Tests used:
# [1] = tested on: Plasmodium falciparum; assay: Antiplasmodial activity against Plasmodium falciparum 3D7A erythrocytic stage assessed as reduction in [3H]hypoxanthine incorporation preincubated for 24 hrs followed by [3H]hypoxanthine addition and measured after 24 hrs by microbeta scintillation counting method; format: functional, organism-based
# How it was run: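 Nine threefold serial dilutions from 5 μM top concentration. Incubated 24 h at 37 °C under 5% CO2/5% O2/90% N2, then 0.2 μCi [3H]-hypoxanthine per well for another 24 h. Cells harvested on glass fibre filters and counted. Data normalized to compound-free parasitized RBCs; IC50 fitted.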
# [2] = molecular target: cGMP-dependent protein kinase (Plasmodium falciparum, UniProt W7JX98); assay: Inhibition of Plasmodium falciparum full length N-terminal His-tagged PKG expressed in Escherichia coli RosettaTM 2(DE3) pLysS cells using FAM-GRTGRRNSI-NH2 as substrate preincubated for 30 mins followed by ATP addition and measured after 30 mins by microfluidic mobility shift assay
# Chain of cGMP-dependent protein kinase (W7JX98 whole entry): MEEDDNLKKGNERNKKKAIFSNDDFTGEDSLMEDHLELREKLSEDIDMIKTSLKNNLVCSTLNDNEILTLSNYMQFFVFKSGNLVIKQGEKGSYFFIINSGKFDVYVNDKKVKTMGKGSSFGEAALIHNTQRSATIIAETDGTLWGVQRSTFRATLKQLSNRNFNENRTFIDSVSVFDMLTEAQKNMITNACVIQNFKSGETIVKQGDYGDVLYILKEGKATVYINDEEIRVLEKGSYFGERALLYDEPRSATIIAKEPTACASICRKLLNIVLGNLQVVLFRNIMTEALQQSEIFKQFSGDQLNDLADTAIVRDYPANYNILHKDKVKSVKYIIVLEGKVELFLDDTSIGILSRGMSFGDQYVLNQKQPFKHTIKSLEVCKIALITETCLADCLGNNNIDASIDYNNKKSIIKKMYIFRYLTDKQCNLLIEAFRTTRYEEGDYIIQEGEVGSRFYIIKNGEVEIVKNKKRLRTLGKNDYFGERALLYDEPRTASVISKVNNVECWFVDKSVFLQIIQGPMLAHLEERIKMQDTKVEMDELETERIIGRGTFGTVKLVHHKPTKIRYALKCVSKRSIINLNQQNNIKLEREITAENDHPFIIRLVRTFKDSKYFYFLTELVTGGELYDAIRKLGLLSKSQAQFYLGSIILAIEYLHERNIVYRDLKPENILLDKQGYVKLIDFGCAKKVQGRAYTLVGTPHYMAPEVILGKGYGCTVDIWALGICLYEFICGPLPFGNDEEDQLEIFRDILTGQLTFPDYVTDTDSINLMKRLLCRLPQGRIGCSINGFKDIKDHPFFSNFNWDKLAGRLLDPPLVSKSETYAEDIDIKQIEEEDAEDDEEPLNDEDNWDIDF
# [3] = Lipophilicity, LogD of compound by reverse phase HPLC analysis
# [4] = Aqueous solubility of compound; conditions: buffer
# [5] = tested on: L929; assay: Cytotoxicity against mouse L929 cells assessed as reduction in viability by dual luciferase reporter gene assay; format: ADME, cell-based
# [6] = Permeability of compound by PAMPA
# [7] = Clearance in mouse liver microsomes at 0.5 uM measured up to 45 mins in presence of NADPH by HPLC-MS/MS analysis; format: ADME, Microsome
# [8] = Clearance in rat liver microsomes at 0.5 uM measured up to 45 mins in presence of NADPH by HPLC-MS/MS analysis; format: ADME, Microsome
# [9] = Clearance in human liver microsomes at 0.5 uM measured up to 45 mins in presence of NADPH by HPLC-MS/MS analysis; format: ADME, Microsome
# [10] = tested on: Plasmodium falciparum; assay: (§1) Antiplasmodial activity against Plasmodium falciparum 3D7A asexual erythrocytic stage assessed as reduction in [3H]hypoxanthine incorporation preincubated for 48 hrs followed by [3H]hypoxanthine addition and measured after 24 hrs by microbeta scintillation counting method; format: functional, organism-based
# [11] = tested on: Plasmodium falciparum; assay: (§2) Antiplasmodial activity against Plasmodium falciparum 3D7A asexual erythrocytic stage assessed as reduction in [3H]hypoxanthine incorporation preincubated for 72 hrs followed by [3H]hypoxanthine addition and measured after 24 hrs by microbeta scintillation counting method; format: functional, organism-based
# [12] = tested on: Plasmodium falciparum; assay: as §1, with “3D7A harboring with PKG T618Q mutant” for “3D7A”; format: functional, organism-based
# [13] = tested on: Plasmodium falciparum; assay: as §2, with “3D7A harboring with PKG T618Q mutant” for “3D7A”; format: functional, organism-based
# [14] = molecular target: Voltage-gated inwardly rectifying potassium channel KCNH2 (Homo sapiens, UniProt Q12809); assay: Inhibition of human ERG expressed in CHO cells by Q-patch clamp assay
# Chain of Voltage-gated inwardly rectifying potassium channel KCNH2 (Q12809 whole entry): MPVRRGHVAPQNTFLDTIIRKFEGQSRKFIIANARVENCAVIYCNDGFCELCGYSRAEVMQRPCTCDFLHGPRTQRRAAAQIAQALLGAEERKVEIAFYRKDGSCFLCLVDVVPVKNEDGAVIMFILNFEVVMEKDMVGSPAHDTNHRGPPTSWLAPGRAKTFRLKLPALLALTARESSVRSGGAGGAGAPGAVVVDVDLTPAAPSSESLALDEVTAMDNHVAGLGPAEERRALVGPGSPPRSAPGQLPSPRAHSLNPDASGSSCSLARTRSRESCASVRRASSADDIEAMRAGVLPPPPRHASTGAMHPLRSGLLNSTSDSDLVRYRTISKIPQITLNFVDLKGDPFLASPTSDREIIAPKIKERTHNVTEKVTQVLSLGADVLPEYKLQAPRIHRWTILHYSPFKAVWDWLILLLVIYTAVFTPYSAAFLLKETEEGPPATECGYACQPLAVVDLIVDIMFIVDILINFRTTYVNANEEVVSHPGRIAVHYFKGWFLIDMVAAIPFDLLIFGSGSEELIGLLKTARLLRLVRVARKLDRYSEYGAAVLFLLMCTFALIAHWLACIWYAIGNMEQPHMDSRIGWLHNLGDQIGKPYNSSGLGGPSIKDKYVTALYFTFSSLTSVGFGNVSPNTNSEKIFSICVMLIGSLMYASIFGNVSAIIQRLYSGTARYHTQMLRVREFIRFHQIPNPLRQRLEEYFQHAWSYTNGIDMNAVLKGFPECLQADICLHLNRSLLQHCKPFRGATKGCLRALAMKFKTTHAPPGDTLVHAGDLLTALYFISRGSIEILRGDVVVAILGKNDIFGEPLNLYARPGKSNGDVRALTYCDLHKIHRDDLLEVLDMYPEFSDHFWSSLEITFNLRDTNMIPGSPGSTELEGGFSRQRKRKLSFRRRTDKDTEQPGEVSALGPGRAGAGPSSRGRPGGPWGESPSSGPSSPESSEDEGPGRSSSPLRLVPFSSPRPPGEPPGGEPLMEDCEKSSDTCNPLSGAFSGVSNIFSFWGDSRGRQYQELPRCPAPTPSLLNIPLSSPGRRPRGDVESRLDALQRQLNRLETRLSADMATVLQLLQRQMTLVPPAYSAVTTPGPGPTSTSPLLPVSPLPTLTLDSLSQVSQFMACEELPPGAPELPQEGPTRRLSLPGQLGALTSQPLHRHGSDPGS
# [15] = tested on: Plasmodium falciparum; assay: Antiplasmodial activity against […] of Plasmodium falciparum NF54 assessed as reduction in male gametocytes activation preincubated for 48 hrs followed by gametocytes activation and measured after 24 hrs by fluorescence based automated inverted microscopic analysis; format: functional, organism-based
# How it was run: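 Gametocyte activation was triggered by reduced temperature and ookinete medium containing xanthurenic acid. Male exflagellation centres were detected from a 10-frame video, scoring pixel changes caused by flagellar movement shifting surrounding cells.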
# [16] = tested on: Plasmodium falciparum; assay: Antiplasmodial activity against […] of Plasmodium falciparum NF54 assessed as reduction in female gametocytes activation preincubated for 48 hrs followed by gametocytes activation and measured after 24 hrs by fluorescence based automated inverted microscopic analysis; format: functional, organism-based
# How it was run: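 NF54 gametocytes were activated by lowered temperature plus ookinete medium with xanthurenic acid and anti-Pfs25-Cy3 antibody (1/2000 final dilution). Cultures were then kept at 26 °C for 24 h in the dark. Activated females were counted by Cy3 anti-Pfs25 fluorescence, with events gated on size, roundness and fluorescence intensity.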
Compound,pEC50 [1],pIC50 [2],chromatographic logD [3],solubility [4] [µM],pEC50 [5],Papp [6] [×10⁻⁶ cm/s],CLH [7] [mL/min/g],CLH [8] [mL/min/g],CLH [9] [mL/min/g],pEC50 [10],pEC50 [11],pEC50 [12],pEC50 [13],pIC50 [14],pEC50 [15],pEC50 [16]
Fc1ccc(-c2nc(C3CCNCC3)sc2-c2ccnc(Nc3cnccn3)n2)cc1,6.22,8.30,2.32,68,5.49,16,0.72,0.49,0.4,5.87,6.16,6.09,6.06,,,
Fc1ccc(-c2nc(N3CCCC3)sc2-c2ccnc(Nc3ccc(N4CCNCC4)cc3)n2)cc1,6.11,8.70,4.43,54,5.42,27,1.56,0.81,0.59,,,,,,,
OC(CNc1nccc(-c2sc(C3CCNCC3)nc2-c2ccc(F)cc2)n1)c1ccncc1 (centres undefined),,,1.79,225,4.82,1,2.08,0.77,5.8,,,,,4.55,5.44,4.97
Fc1ccc(-c2nc(C3CCNCC3)sc2-c2ccnc(Nc3nncs3)n2)cc1,5.99,,1.82,66,5.55,< 1,0.67,0.46,0.55,,,,,5.60,6.85,6.42
Cc1cc(Nc2nccc(-c3sc(C4CCNCC4)nc3-c3ccc(F)cc3)n2)on1,5.58,8.52,2.61,66,5.64,12,,,,,,,,,,
